Most compounds without a hit are left out; they make up all but 3.6% or so of the library.
UCH37 DUB inh = inhibitors of human UCH37 deubiquitinase, primary screen, biochemical, Ub-AMC cleavage, fluorescence. Ubiquitin carboxyl-terminal hydrolase isozyme L5 (Homo sapiens), Q9Y5K5. purified proteasome/UCH37. inhibition, % (no concentration beside the values). actives 0.33% (n = 330,000);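 active means mean inhibition over replicate wells above about 20%, limit read from the data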;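 further: 0% = compound-free wells with enzyme and 100% = wells lacking proteasome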
Target sequence (Q9Y5K5 whole entry, looked up): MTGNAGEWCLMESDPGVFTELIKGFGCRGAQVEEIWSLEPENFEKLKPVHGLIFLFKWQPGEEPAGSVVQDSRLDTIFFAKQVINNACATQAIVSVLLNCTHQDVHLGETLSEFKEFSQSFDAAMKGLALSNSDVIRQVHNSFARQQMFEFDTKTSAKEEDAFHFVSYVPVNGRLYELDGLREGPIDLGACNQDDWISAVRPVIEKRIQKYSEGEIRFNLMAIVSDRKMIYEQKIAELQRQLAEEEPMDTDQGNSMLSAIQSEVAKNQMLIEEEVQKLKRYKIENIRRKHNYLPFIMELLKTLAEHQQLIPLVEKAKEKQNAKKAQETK
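Material: Human UCH37 enzyme supplied as purified proteasome complex | Schedule: 30 min preincubation with enzyme, 25 min cleavage at room temperature | Detection: AMC fluorescence 355/460 nm | Measure: % inhibition of Ub-AMC cleavage fluorescence | Controls: Wells without proteasome as full block, compound-free enzyme plus substrate as uninhibited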
ATG4B inhibitor = ATG4B protease inhibitors, primary screen, biochemical, fluorescence, uHTS | ATG4B cleavage of LC3-PLA2, NBD-HPC fluorescence, 1 h | inhibition, % at 8.33 µM | actives 0.51% (n = 340,000) | AID 504462, 2011; in the data active means inhibition above about 40%
NadD inh = inhibitors of S. aureus NadD, primary screen, biochemical, colorimetric, uHTS; Nicotinate-nucleotide adenylyltransferase NadD (Staphylococcus aureus N315); purified NadD enzyme, colorimetric absorbance read-out; inhibition, % at 20 µM; actives 0.78% (n = 360,000); AID 602399, 2012; in the data active means inhibition above about 26%
NR3A LBD binder = binders of NR3A ligand-binding domain, primary screen, biophysical, differential scanning fluorimetry, uHTS. Glutamate receptor ionotropic, NMDA 3A (GRIN3A) ligand-binding domain. NR3A LBD differential scanning fluorimetry, Tm shift; 0% = protein alone, 100% = glycine-bound protein. Tm shift relative to glycine control, % at 25 µM. actives 2.5% (n = 340,000);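 active means melting temperature shift of at least 10% of the positive control shift, at one fixed dose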
SENP1 inh = human SENP1 catalytic domain inhibitors, primary screen, biochemical, FRET, uHTS; Sentrin-specific protease 1 (Homo sapiens), Q9P0U3; recombinant SENP1 catalytic domain, CyPet-SUMO1-YPet FRET cleavage; inhibition, % at 10 µM; actives 0.21% (n = 360,000); AID 624204, 2012;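 active means inhibition at least 30% at 10 µM, raw YFP signal under a set limit, fluorescence ratio 0.5 to 1.5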;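 further: 0% = enzyme with DMSO and 100% = no enzyme wells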
Target sequence (Q9P0U3 419-644 limits assumed): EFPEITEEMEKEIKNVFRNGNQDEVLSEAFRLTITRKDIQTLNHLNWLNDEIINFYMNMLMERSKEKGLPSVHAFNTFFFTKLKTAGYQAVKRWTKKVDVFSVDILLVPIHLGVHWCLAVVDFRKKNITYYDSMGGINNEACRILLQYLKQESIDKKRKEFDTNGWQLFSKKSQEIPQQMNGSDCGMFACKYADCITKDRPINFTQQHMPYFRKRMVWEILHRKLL
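System: Recombinant human SENP1 catalytic domain, His6-tagged | Incubation: Enzyme reaction for 50 min at room temperature, dark | Medium: Tris pH 8 with BME, BSA, NP40 and catalase | Also added: 25 nM SUMO1 FRET substrate | Compound: 10 µM single point, 0.5% DMSO | Measured by: FRET fluorescence in CFP and YFP emission channels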
NadD inh conf = inhibitors of S. aureus NadD, confirmation, biochemical, colorimetric, single concentration. shares compounds with NadD inh. purified S. aureus NadD, colorimetric enzyme assay. inhibition, % at 20 µM. actives 13% (n = 2,000). AID 624309, 2012; in the data active means inhibition mostly above about 42%, no sharp cut-off; inactive means mostly below about 42%
An asterisk follows results filed as active; nt = not tested or not shown.

SMILES | UCH37 DUB inh | ATG4B inhibitor | NadD inh | NR3A LBD binder | SENP1 inh | NadD inh conf
O=C(CN1CCCCC1)Nc1nnc(-c2ccc([N+](=O)[O-])cc2)s1 | 4.1 | 5.8 | 33.5* | -1.8 | 64.2 | 12.7
CC(Sc1nnc(Nc2ccccc2)s1)C(=O)Nc1nc(-c2ccccc2)cs1 (configuration not stated) | 1.2 | -17.6 | 22.9 | 4.0 | -1.0 | nt
COc1ccc(C2CC(c3cccs3)=NN2C(=O)CSc2nc(=O)n3ccc(C)cc3n2)cc1 (configuration not stated) | 0.8 | 0.6 | 46.4* | 2.4 | -38.2 | 43.8
NC(=O)/C(=N\OC(=O)c1ccco1)c1nc(-c2ccc(Br)cc2)cs1 | nt | 4.6 | 30.3* | -3.9 | -0.7 | 48.9*
Oc1c(Br)cc(C=Nn2c(-c3ccccc3)n[nH]c2=S)c(O)c1Br | 13.7 | nt | nt | nt | nt | nt
O=C(Nc1ccc(S(=O)(=O)Nc2ncccn2)cc1)c1nn(Cc2ccccc2)c(=O)c2ccccc12 | 5.3 | 4.0 | 33.6* | -2.5 | -3.4 | 35.4
COc1ccc(C2C=C(C34CC5CC(CC(C5)C3)C4)NC(=S)N2)cc1OC (configuration not stated) | 4.8 | -5.1 | 28.9* | 7.1 | 3.2 | 31.3
CCCSc1ncc(Cl)c(C(=O)Nc2ccc(S(=O)(=O)Nc3ncccn3)cc2)n1 | 5.3 | -3.3 | -10.7 | 8.8 | 0.3 | nt
CC(C)(C)c1ccc(C(=O)Nc2nonc2-c2nc3ccccc3[nH]2)cc1 | 0.4 | -6.8 | 55.1* | -1.8 | -9.0 | 1.9
COc1cc(C=NOCC(=O)Nc2ccc(OC(F)F)cc2)ccc1OCc1ccccc1 | -2.3 | nt | nt | nt | nt | nt
O=C(NN=Cc1c[nH]c2ccccc12)c1cc(Cl)ccc1O | -16.9 | nt | nt | nt | nt | nt
CC(=NNS(=O)(=O)c1ccccc1)c1ccc2c(c1)OCCO2 | 2.4 | nt | nt | nt | nt | nt
COc1ccc(Cc2nnc(NN=Cc3ccc(N(C)C)cc3)[nH]c2=O)cc1OC | 9.5 | nt | nt | nt | nt | nt
C(=C\c1ccccc1)/C=N/Nc1nc(N2CCCCC2)nc(N2CCCCC2)n1 | nt | -5.9 | 35.1* | -1.4 | 0.9 | 17.3
C=CCn1c(SCC(=O)Nc2ccccc2C)nnc1-c1ccncc1 | 5.3 | -10.8 | 48.7* | -0.2 | 2.0 | 6.3
COc1ccc(C(CC(=O)Nc2ccc(F)cc2)c2ccccc2)cc1 (configuration not stated) | 3.2 | -13.4 | -5.0 | -5.0 | 0.7 | nt
Cc1cc(-c2csc(NC(=O)c3ccc(C#N)cc3)n2)c(C)n1Cc1ccco1 | 4.9 | -0.3 | 33.8* | 4.2 | 10.4 | 24.5
S=c1[nH]nc(C2CCCCC2)n1N=C/C(Cl)=C\c1ccccc1 | 1.6 | nt | nt | nt | nt | nt
O=C(CC1OC(=O)c2ccccc21)Nc1cc(Cl)ccc1N1CCCC1 (configuration not stated) | -0.8 | 3.8 | 31.8* | 0.3 | -0.7 | 11.5
O=C(NN=Cc1ccco1)c1ccc(Br)o1 | 8.2 | nt | nt | nt | nt | nt
Cc1cccc([C@H]2[C@@H]3C=CCC[C@@H]3C(=O)N2Cc2ccccc2)c1 | 3.1 | 20.8 | -0.2 | -2.4 | 2.1 | nt
O=C(O)c1cc(NN=Cc2c[nH]c3ccccc23)ccc1Cl | 4.5 | nt | nt | nt | nt | nt
CC(C)C[C@@H](CN1CCC[C@@H]1CN1C(=S)NC[C@@H]1Cc1ccc(O)cc1)N1C[C@H](Cc2ccc(O)cc2)N(CC2CCCCCC2)C1=S | nt | nt | 44.1* | nt | -1.0 | 28.1
Nc1[nH]c(C(=O)c2ccccc2)c(-c2ccc(Cl)cc2Cl)c1C(=O)c1ccc(Cl)c(Cl)c1 | nt | nt | 35.5* | nt | -18.4 | 4.8
Cc1cccn2c(=O)c3cc(C(N)=S)c(=N)n(CCCOC(C)C)c3nc12 | -19.1 | -1.3 | 51.9* | -2.8 | -25.3 | 2.4
SMILES | UCH37 DUB inh | ATG4B inhibitor | NadD inh | NR3A LBD binder | SENP1 inh | NadD inh conf
COc1cccc(C2c3c(-c4cc(Cl)c(C)cc4O)n[nH]c3C(=O)N2Cc2cccnc2)c1 (configuration not stated) | 4.0 | -9.4 | 47.1* | -5.4 | -1.3 | 43.4*
CCNc1sc(C(=O)c2cccs2)c(N)c1-c1nc2ccccc2s1 | 0.1 | -9.7 | 30.2* | 21.2* | -3.9 | -0.2
N#Cc1cccnc1N1CCN(C(=O)c2cccc3c2C(=O)c2ccc(-c4ccc(Cl)c(C(F)(F)F)c4)cc2S3(=O)=O)CC1 | 3.3 | 5.3 | 35.2* | -2.9 | 1.7 | 2.8
C=CCNC(=S)NN=Cc1ccc(C(F)(F)F)cc1 | 0.8 | nt | nt | nt | nt | nt
Cc1cccc(C(=O)NN=Cc2ccncc2)c1 | 1.9 | nt | nt | nt | nt | nt
CCOC(=O)c1ccc(NC(=S)N2CCSC2c2ccc(OC)cc2)cc1 (configuration not stated) | 2.3 | -1.8 | -12.3 | 8.4 | 0.4 | nt
O=c1[nH]c(CN2CCc3ccccc32)nc2scc(-c3cccs3)c12 | -1.4 | 7.2 | 42.3* | -1.8 | 2.9 | 13.5
COc1ccccc1N1CCN(N=Cc2ccc(C)o2)CC1 | 2.7 | nt | nt | nt | nt | nt
O=C(/C=C/c1ccco1)c1ccc(NC(=O)C23CC4CC(CC(C4)C2)C3)cc1 | 3.7 | 12.9 | 32.8* | 3.3 | -0.9 | 11.4
Cc1ccccc1NC(=O)COC(=O)c1ccc(S(=O)(=O)N2CCCCCC2)cc1 | 3.6 | 6.6 | 14.0 | 4.7 | 0.8 | nt
Cc1nc(C)c(C(=O)NN=Cc2ccco2)s1 | 5.3 | nt | nt | nt | nt | nt
COc1ccc(C(=O)Nc2ccccc2C(=O)NN=Cc2ccc(O)c(OC)c2)cc1 | -6.5 | nt | nt | nt | nt | nt
Cc1cc2cc(CNC(=O)Nc3ccc(Cl)c(Cl)c3)ccc2n1C | 2.1 | -8.1 | 30.6* | -0.4 | 5.0 | 16.7
Oc1ccc(C=NNC(=S)Nc2cccnc2)cc1 | 9.9 | nt | nt | nt | nt | nt
O=C1[C@H]2[C@@H](c3ccc(F)cc3)N3C(=O)N(c4cccc(Br)c4)C(=O)[C@@]3(Cc3ccc(Cl)cc3)[C@H]2C(=O)N1C1CCCCC1 | 0.0 | -2.6 | 30.6* | 9.6 | 3.1 | 13.2
CNc1ccc(Br)cc(C(=O)/C=C/c2cccc(Cl)c2Cl)c1=O | 7.2 | 14.9 | 48.7* | 4.8 | -2.6 | 15.7
Cc1ccc2oc(=O)c3cc(C(=O)NCCCN4CCCCCC4)sc3c2c1 | -31.4 | 4.2 | 37.0* | -2.6 | -12.9 | -8.0
O=C(Cc1ccccc1)NN=Cc1cc(Br)cs1 | 3.8 | nt | nt | nt | nt | nt
CN(C)CCCN(C(=O)c1ccc(S(=O)(=O)N2CCc3ccccc32)cc1)c1nc2ccc(Cl)cc2s1 | 5.6 | -4.8 | 52.2* | -12.4 | 1.6 | 28.1
O=C(CSc1nc2scc(-c3ccco3)c2c(=O)n1-c1ccccc1)NCC1CCCO1 (configuration not stated) | -2.2 | 0.2 | 30.1* | 3.8 | -12.3 | 37.3
CN(C)Cc1c(C(=O)NN=Cc2ccc(OCc3c(F)cccc3Cl)cc2)nnn1-c1nonc1N | 0.0 | nt | nt | nt | nt | nt
